Assays:
[1] = molecular target: T1, Tyrosine-protein phosphatase non-receptor type 1 (Homo sapiens, UniProt P18031); assay: Inhibition of recombinant human PTP1B (1 to 322 residues) expressed in Escherichia coli using pNPP as substrate incubated for 10 mins measured for 30 mins by spectrometric analysis
T1 sequence (P18031 whole entry): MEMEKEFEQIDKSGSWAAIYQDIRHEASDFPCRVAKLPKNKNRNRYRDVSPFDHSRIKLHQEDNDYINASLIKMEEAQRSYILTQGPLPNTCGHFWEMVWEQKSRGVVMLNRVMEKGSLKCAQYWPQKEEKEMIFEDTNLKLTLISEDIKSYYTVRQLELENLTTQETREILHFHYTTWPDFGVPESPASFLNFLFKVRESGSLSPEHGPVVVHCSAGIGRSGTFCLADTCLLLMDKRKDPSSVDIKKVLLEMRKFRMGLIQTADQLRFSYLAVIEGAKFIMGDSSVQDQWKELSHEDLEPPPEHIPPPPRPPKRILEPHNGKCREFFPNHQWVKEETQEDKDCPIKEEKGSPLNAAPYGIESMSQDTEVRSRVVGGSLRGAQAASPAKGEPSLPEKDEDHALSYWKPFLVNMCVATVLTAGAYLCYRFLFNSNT
How it was run: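 Enzyme (1 mg/mL stock) was mixed with sample in DMSO and 4 mM pNPP stock in 25 mM Tris-HCl pH 7.5, 1 mM EDTA, 2 mM b-mercaptoethanol and 1 mM DTT.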

[2] = molecular target: T1, Tyrosine-protein phosphatase non-receptor type 1; assay: Inhibition of recombinant human PTP1B (1 to 322 residues) expressed in Escherichia coli using pNPP as substrate by Dixon plot analysis
How it was run: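 Initial velocity with pNPP was recorded over a range of inhibitor concentrations in 25 mM Tris-HCl (pH 7.5) buffer with EDTA, b-mercaptoethanol and DTT at 37 °C, read at 405 nm. Data were fitted by nonlinear regression, and inhibition constants were taken from Dixon plots.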

[3] = molecular target: T1, Tyrosine-protein phosphatase non-receptor type 1; assay: Inhibition of recombinant human PTP1B (1 to 322 residues) expressed in Escherichia coli using pNPP as substrate preincubated for 60 mins followed by substrate addition measured at 30 secs interval for 10 mins by UV-spectrophotmetric method; conditions: read-out: Ki(app)
How it was run: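 Activity was read continuously by UV spectrophotometry for 10 min, giving progress curves of 20 points at 30 s intervals. Fixed substrate and several inhibitor levels were used, and any lag was excluded. vi, vs and Kobs were obtained by fitting the progress curves.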

CC(C)=CCc1c2c(c(O)c3c1O[C@]14C(=C[C@@H]5C[C@H]1C(C)(C)O[C@@]4(CC=C(C)C)C5=O)C3=O)C=CC(C)(C)O2
IC50 [1]: > 200 µM

CC(C)=CCc1c2c(c(O)c3c1O[C@]14C(=C[C@@H]5C[C@H]1C(C)(C)O[C@@]4(/C=C(/C)CO)C5=O)C3=O)C=CC(C)(C)O2
IC50 [1]: 70.2 µM
Ki [2]: 29300 nM

CC(C)=CCC/C(C)=C/Cc1c(O)c(CC=C(C)C)c2c(c1O)C(=O)C1=C[C@@H]3C[C@H]4C(C)(C)O[C@@](C/C=C(/C)C(=O)O)(C3=O)[C@@]14O2 [GAMBOGENIC ACID]
IC50 [1]: 3.47 µM
Ki [2]: 1210 nM

COC1=C2C(=O)c3c(O)c4c(c(CC=C(C)C)c3O[C@@]23[C@H]2C[C@@H]1C(=O)[C@]3(CC=C(C)C)OC2(C)C)O[C@](C)(CCC=C(C)C)C=C4
IC50 [1]: 12.8 µM
Ki [2]: 4380 nM

CC(C)=CCC[C@]1(C)C=Cc2c(O)c3c(c(CC=C(C)C)c2O1)O[C@]12C(=C[C@@H]4C[C@H]1C(C)(C)O[C@@]2(C/C=C(/C)C(=O)O)C4=O)C3=O [GAMBOGIC ACID]
IC50 [1]: 0.47 µM
Ki [3]: 499 nM
Ki [2]: 190 nM

CO[C@@H]1C2C(=O)c3c(O)c4c(c(CC=C(C)C)c3O[C@@]23[C@H]2C[C@@H]1C(=O)[C@]3(C/C=C(/C)C(=O)O)OC2(C)C)OC(C)(C)C=C4 (stereo partly specified)
IC50 [1]: 4.44 µM
Ki [2]: 1750 nM

CO[C@@H]1C2C(=O)c3c(O)c(C/C=C(\C)CCC=C(C)C)c(O)c(CC=C(C)C)c3O[C@@]23[C@H]2C[C@@H]1C(=O)[C@]3(C/C=C(/C)C(=O)O)OC2(C)C (stereo partly specified)
IC50 [1]: 0.93 µM
Ki [2]: 390 nM

CO[C@@H]1C2C(=O)c3c(O)c4c(c(CC=C(C)C)c3O[C@@]23[C@H]2C[C@@H]1C(=O)[C@]3(C/C=C(/C)C(=O)O)OC2(C)C)O[C@](C)(CCC=C(C)C)C=C4 (stereo partly specified)
IC50 [1]: 0.74 µM
Ki [2]: 300 nM

— ChEMBL document CHEMBL4038281, “Competitive protein tyrosine phosphatase 1B (PTP1B) inhibitors, prenylated caged xanthones from Garcinia hanburyi and their inhibitory mechanism” (Bioorg Med Chem, 2017)
